Test results as given in ChEMBL document CHEMBL1145161, “Inhibitors of Trypanosoma cruzi trypanothione reductase revealed by virtual screening and parallel synthesis” (J Med Chem, 2005).

Key:
Trypanothione reductase [1] = biological target: T1, Trypanothione reductase (Trypanosoma cruzi, UniProt P28593); experiment: (§1) Inhibitory constant against recombinant Trypanosoma cruzi trypanothione reductase was determined photometrically at 25 degree C in TR assay buffer (40 mM Hepes, 1 mM EDTA, pH 7.5)
Summary of the method: (§2)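 Spectrophotometric TR assay at 25 °C, 40 mM Hepes, 1 mM EDTA, pH 7.5; 100 μM NADPH, 10–15 mU TR; reaction started with TS2, A340 decrease followed. TS2 varied at several fixed inhibitor concentrations (e.g. 5, 10, 20 μM); Ki from slopes and x-axis intercepts of Lineweaver–Burk plots, Dixon plots also used; data at least in duplicate.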

[2] = biological target: Trypanothione reductase (Trypanosoma cruzi) (UniProt P28593); experiment: as §1; summary of the method: as §2
[3] = biological target: Trypanothione reductase (Trypanosoma cruzi) (UniProt P28593); experiment: Inhibitory activity (100 uM) against recombinant Trypanosoma cruzi trypanothione reductase was determined in presence of Trypanothione disulfide (40 uM)
Summary of the method: (§3)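 Recombinant T. cruzi TR, 10–15 mU, in 40 mM Hepes, 1 mM EDTA, pH 7.5, 25 °C, 100 μM NADPH; activity at fixed TS2 (40 or 110 μM) without and with 100 μM inhibitor; TS2 starts reaction, A340 decrease monitored; DMSO controls where needed. Inhibitor stocks 4 mM in DMSO or water.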

[4] = biological target: Trypanothione reductase (Trypanosoma cruzi) (UniProt P28593); experiment: Inhibitory activity (100 uM) against recombinant Trypanosoma cruzi trypanothione reductase was determined in presence of Trypanothione disulfide (110 uM); summary of the method: as §3
Trypanothione reductase [5] = biological target: T1, Trypanothione reductase; experiment: Competitive inhibitory constant against recombinant Trypanosoma cruzi trypanothione reductase was determined photometrically at 25 degree C in TR assay buffer (40 mM Hepes, 1 mM EDTA, pH 7.5); summary of the method: as §2
[6] = biological target: T2, Glutathione reductase, mitochondrial (Homo sapiens) (UniProt P00390); experiment: Inhibitory activity against human Glutathione reductase relative to GSSG (100 uM)
T2 sequence (whole entry): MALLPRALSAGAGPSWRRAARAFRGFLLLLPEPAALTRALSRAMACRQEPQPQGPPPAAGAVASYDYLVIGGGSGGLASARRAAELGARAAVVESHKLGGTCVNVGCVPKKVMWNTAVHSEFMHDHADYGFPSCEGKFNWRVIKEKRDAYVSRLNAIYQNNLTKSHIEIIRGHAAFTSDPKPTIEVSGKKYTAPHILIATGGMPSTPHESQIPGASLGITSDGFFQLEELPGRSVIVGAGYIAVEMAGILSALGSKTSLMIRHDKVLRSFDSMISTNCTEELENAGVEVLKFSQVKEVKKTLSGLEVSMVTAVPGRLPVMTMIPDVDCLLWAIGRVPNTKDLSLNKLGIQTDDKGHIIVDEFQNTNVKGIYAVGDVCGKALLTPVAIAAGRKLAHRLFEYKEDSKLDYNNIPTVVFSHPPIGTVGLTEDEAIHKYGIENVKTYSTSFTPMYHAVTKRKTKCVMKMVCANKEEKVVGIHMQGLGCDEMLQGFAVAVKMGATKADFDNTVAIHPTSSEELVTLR

[7] = biological target: T3, Glutathione reductase, mitochondrial (Homo sapiens, UniProt P00390); experiment: (§4) Inhibitory constant against human glutathione reductase
T3 sequence (P00390 whole entry): T2 sequence (whole entry)
Summary of the method: (§5)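 Human GR kinetics in phosphate/KCl/EDTA buffer pH 6.9 at 25 °C, 100 μM NADPH, 5–10 mU GR; GSSG varied (40–1000 μM) at two fixed inhibitor levels, 120 and 240 μM; DMSO controls.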

[8] = biological target: T2, Glutathione reductase, mitochondrial (Homo sapiens); experiment: Percent inhibition of human glutathione reductase at 100 uM relative to 100 uM GSSG
[9] = biological target: T2, Glutathione reductase, mitochondrial (Homo sapiens); experiment: as §4; summary of the method: as §5

Trypanothione reductase (Trypanosoma cruzi), sequence (P28593 whole entry, looked up): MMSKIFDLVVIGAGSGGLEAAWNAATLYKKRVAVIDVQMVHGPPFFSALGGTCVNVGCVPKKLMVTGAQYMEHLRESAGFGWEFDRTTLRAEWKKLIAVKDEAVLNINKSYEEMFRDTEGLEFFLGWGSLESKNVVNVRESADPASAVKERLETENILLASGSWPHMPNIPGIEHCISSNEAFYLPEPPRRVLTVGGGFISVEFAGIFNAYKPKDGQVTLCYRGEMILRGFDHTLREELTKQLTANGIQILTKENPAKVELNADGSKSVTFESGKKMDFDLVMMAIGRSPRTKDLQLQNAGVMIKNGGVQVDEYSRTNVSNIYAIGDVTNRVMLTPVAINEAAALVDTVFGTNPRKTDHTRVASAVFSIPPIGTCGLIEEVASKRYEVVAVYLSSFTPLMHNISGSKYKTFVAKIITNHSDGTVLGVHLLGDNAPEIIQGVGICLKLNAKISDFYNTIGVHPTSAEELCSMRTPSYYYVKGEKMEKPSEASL
T1 sequence (P28593 whole entry): as the sequence (P28593 whole entry, looked up) above

| SMILES | inhibition [3] [%] | inhibition [4] [%] | also measured |
| --- | --- | --- | --- |
| COc1cc(C(=N)NCCCCCCCCNC(=N)c2ccc(OCc3ccccc3)c(OC)c2)ccc1OCc1ccccc1 | – | – | Ki (Trypanothione reductase [1]): 5 µM |
| COc1cc(C(=N)NCCCCCCCCN=C(N)c2ccc(OCc3ccccc3)c(OC)c2)ccc1OCc1ccccc1 | 92 | 85 | Ki' [2]: 47 µM |
| N=C(NC1CCC(CC2CCC(NC(=N)c3cnccn3)CC2)CC1)c1cnccn1 (stereo not given) | < 10 | < 10 | – |
| N=C(NCCc1cccnc1)c1sccc1Br | 14 | 15 | – |
| N=C(NCCc1cccnc1)c1cccs1 | < 10 | < 10 | – |
| N=C(NCCOCCOCCNC(=N)c1cccs1)c1cccs1 | 14 | < 10 | – |
| N=C(NC1CCC(CC2CCC(NC(=N)c3cccs3)CC2)CC1)c1cccs1 (stereo not given) | 17 | 16 | – |
| O=C(Cc1cccc2ccccc12)NCCNC(=O)C1(NC(=O)C(=O)c2ccc([N+](=O)[O-])cc2)CCNCC1 | – | – | Ki' [2]: 8.5 µM; Ki (Trypanothione reductase [1]): 6.2 µM |
| CN1CCN(CCC/N=C(\N)c2sccc2Br)CC1 | < 10 | < 10 | – |
| COc1cc(C(N)=Nc2ccc(Oc3ccc(N=C(N)c4ccc(OCc5ccccc5)c(OC)c4)cc3)cc2)ccc1OCc1ccccc1 | – | – | Ki (Trypanothione reductase [1]): 2 µM |
| N=C(CCCCCCCC(=N)NCC#Cc1ccccc1)NCC#Cc1ccccc1 | 80 | 69 | Ki (Trypanothione reductase [5]): 6 µM; inhibition [6]: 5% |
| COc1cc(C(=N)Nc2ccc(Oc3ccc(NC(=N)c4ccc(OCc5ccccc5)c(OC)c4)cc3)cc2)ccc1OCc1ccccc1 | 95 | 90 | Ki' [2]: 22 µM; inhibition [6]: 45% |
| [H]/N=C(\N/C(=N/[H])NCCCCCCNC(=N)NC(=N)Nc1ccc(Cl)cc1)Nc1ccc(Cl)cc1 [CHLORHEXIDINE] | – | – | Ki [7]: 192 µM; Ki (Trypanothione reductase [1]): 2 µM |
| N=C(Nc1ccc(Oc2ccc(NC(=N)c3cccs3)cc2)cc1)c1cccs1 | 11 | 12 | – |
| N=C(NCCOCCOCCNC(=N)c1cnccn1)c1cnccn1 | 11 | < 10 | – |
| CN1CCN(CCC/N=C(\N)c2cccs2)CC1 | < 10 | < 10 | – |
| CN1CCN(CC/N=C(\N)c2ccc3[nH]ccc3c2)CC1 | 39 | 31 | – |
| N=C(NCCCCCCCCNC(=N)c1cccs1)c1cccs1 | 15 | < 10 | – |
| COc1cc(C(=N)NC2CCC(CC3CCC(/N=C(\N)c4ccc(OCc5ccccc5)c(OC)c4)CC3)CC2)ccc1OCc1ccccc1 (stereo not given) | 94 | 97 | Ki' [2]: 16 µM; Ki (Trypanothione reductase [1]): 2 µM; inhibition [8]: 35% |
| N=C(NCCCCCCNC(=N)NC(=N)Nc1ccc(Cl)cc1)NC(=N)Nc1ccc(Cl)cc1 | – | – | Ki' [9]: 210 µM |
